Assay results from PubChem BioAssay.
Results filed as inconclusive are left out.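 How the source made its calls, unless noted: active means inhibition over a set limit, the all-compound mean plus 3 SD, in both replicate runs; inconclusive means over that limit in just one replicate run; inactive means at or under that limit in both runs.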

Columns and labels:
[1] = S. cerevisiae growth inhibition in permissive medium (OD615), pilot counter-assay for S. cerevisiae lifespan shortening project, permissive growth control (AID 705;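 active means growth inhibition above 25% in both replicates, a cutoff set 3 SD above the mean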); conditions: OD615, 24 h, at 10 µM, hits give high values
Outline: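 System: Engineered DeaD yeast | Buffer or medium: SC raffinose/galactose permissive medium | Incubation: Cells pre-grown 4 h, then 24 h compound exposure, 30 °C humidified | Measured by: Absorbance (optical density) at 615 nm | Read-out: Reduction in yeast growth (OD615)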

[2] = S. cerevisiae growth inhibition in restrictive medium, OD615, pilot screen, restrictive growth control, yeast lifespan reduction project (AID 706;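 active means growth inhibition above a set limit, 3 SD over mean compound inhibition, in both replicates, cut at about 43% in these data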;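 further: modified DeaD lifespan yeast strain shifted to restrictive glucose medium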); conditions: OD615, 48 h, at 10 µM, hits give high values
Outline: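 Material: modified S. cerevisiae; Medium: glucose-based CSMM-D restrictive medium; Compound dosing: one concentration, 10 µM final, 0.25% DMSO; Incubation: 48 h compound exposure at 30 °C; Measured by: OD615.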

[3] = doxorubicin toxicity protection in MRP-1 cells – H69AR cells, CellTiter-Glo, duplicate, MRP-1 activator project, pilot screen (AID 807;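 active means viability increase at or above a cutoff of the median across tested compounds plus 3 SD, cut at about 8.5% in these data, passing the limit was not always enough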;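 further: compound pretreatment 18-22 h then 72 h combined with doxorubicin; 0% = doxorubicin alone and 100% = vehicle without doxorubicin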); conditions: H69AR viability with doxorubicin, CellTiter-Glo luminescence; at 10 µM; hits give high values
[4] = viability of HCT116 without oncogenic beta-catenin – human colon tumor cells, pilot screen (AID 823;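 active means cell viability at or below a set limit in both duplicate runs, the limit being the all-compound median minus 4 SD, cut at about 23% in these data, passing the limit was not always enough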;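 further: 0% = wells killed by 20 µM Hyamine and 100% = untreated DMSO cell wells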); conditions: HCT116 beta-catenin knockout viability, CellTiter-Glo, 60 h; at 10 µM; hits give low values
[5] = viability of PTEN-null HCT116 cells – cell-based, HCT116 clonal line, CellTiter-Glo, pilot screen (AID 824;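 active means viability at or below 27.92% in each of two runs, the all-compound median minus 4 SD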;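 further: 0% = 20 µM Hyamine control and 100% = vehicle cell control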); conditions: HCT116 PTEN-deleted viability, 60 h, at 10 µM, hits give low values
[6] = RAM pathway blockade in budding yeast – dse1pr::URA3 reporter, 5-FOA selection, pilot screen (AID 869);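 further: 0% = DMSO wells with no growth and 100% = 10 µM 1-NA-PP1 with full growth; RAM network block rescues cells from 5-FOA so hits raise OD615 growth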; conditions: S. cerevisiae dse1pr::URA3 5-FOA growth, OD615, 2 d; at 10 µM; hits give high values; strain carries analog-sensitive mutant Cbk1 kinase

CCOC(=O)c1cc2c(=O)n3ccccc3nc2n(Cc2ccco2)c1=NC(=O)c1cccnc1
inactive: growth inhibition [1] -1.49% | growth inhibition [2] 14% | viability increase [3] 3.61% | viability [4] 99.5% | viability [5] 99% | inhibition [6] 1.91%

CC1CCN(c2nc3c(c(=O)[nH]c(=O)n3C)n2CCCc2ccccc2)CC1
inactive: growth inhibition [1] -15.8% | growth inhibition [2] -41.8% | viability increase [3] -3.5% | viability [4] 79.9% | viability [5] 72.9% | inhibition [6] 1.45%

COc1cc2[nH]c(=O)n(Cc3ccc(C(=O)NCC4CCCO4)cc3)c(=O)c2cc1OC (centres undefined)
inactive: growth inhibition [1] -14.9% | growth inhibition [2] -17.9% | viability increase [3] -3.55% | viability [4] 90.2% | inhibition [6] 3.56%

COc1cccc(NC(=O)c2ccc(S(=O)(=O)N3CCCCC3)cc2)c1
inactive: growth inhibition [1] 4.79% | growth inhibition [2] 5.21% | viability increase [3] -1.52% | viability [4] 95.6% | viability [5] 85.7% | inhibition [6] 1.28%

C=C(C)Cn1c(SCC(=O)O)nnc1-c1ccc(C(C)(C)C)cc1
inactive: growth inhibition [1] -15.7% | growth inhibition [2] -4.97% | viability increase [3] 0.28% | viability [5] 101% | inhibition [6] 1%

N#CCSc1n[nH]c2nc3c(c(=O)n12)C1(CCCC1)Cc1ccccc1-3
inactive: growth inhibition [1] -1.95% | growth inhibition [2] 28% | viability increase [3] 4.21% | viability [4] 102% | inhibition [6] 2.08%

O=C1c2ccccc2C(Nc2ccc(S(=O)(=O)N3CCOCC3)cc2)N1c1cccnc1 (centres undefined)
inactive: growth inhibition [1] -3.45% | growth inhibition [2] -1.27% | viability increase [3] -0.92% | viability [4] 102% | viability [5] 97% | inhibition [6] -0.33%
